{"source": "the RNAGym collection of RNA variant scans (doi:10.1126/science.aae0568)", "parents": {"B1": {"name": "tRNA (parent)", "chain": "GUUCCGUUGGCGUAAUGGUAACGCGUCUCCCUCCUAAGGAGAAGACUGCGGGUUCGAGUCCCGUACGGAACG"}}, "note": "Variants at the floor of the assay were thinned out.", "data": [{"variants_of": "B1", "assay": "yeast fitness relative to wild type (ratio to wild type); higher = fitter; tRNA-Arg(CCU), competitive growth, 37 C, YPD", "procedure,_shortened": "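For this measurement, the tRNA-Arg(CCU) gene was varied by chemical synthesis at a 3% per-site mutation rate across 69 sites, and each variant was placed at the native genomic locus in Saccharomyces cerevisiae. The pooled strains went through a 24-hour competition in YPD at 37°C in six parallel replicates, with amplicons from start and end populations read by 100-nucleotide paired-end sequencing. Darwinian fitness relative to wild type followed from the change in each genotype's frequency. Genotypes needed ≥ 100 starting reads, and estimates < 0.5 were set to 0.5.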", "values": [{"variant": "GUUCCGUUGGCGUAUUGCUAACCGGUCUCCCUCCUAAGGAGAAGACUGCGGGUUCGAGUCCCGUACGGAACG", "yeast fitness": "≤ 0.5"}, {"variant": "GUUCCGUUGGCGUAUUGGUAACGCGUCUCCCUCCUAAGGAGAAGAGUGCGGGUUCGAGUCACGUACGGAUCG", "yeast fitness": "≤ 0.5"}, {"variant": "GUUCCGUUGGCGUAUUGGUAACGCGUCUCCCUCCUAAGGAGAAGACUGGGGGUUCGAGUCCCGUACGCAACG", "yeast fitness": "≤ 0.5"}, {"variant": "GUUCCGUUGGCGUAUUGGUAACGCGUCUCCCUCCUAAGGAGAAGACUGCGGGUUCGAGUCCAGUACGGAACG", "yeast fitness": 0.624}, {"variant": "GUUCCGUUGGCGUAUUGGUAACGCGUCUCCCUCCUAACAAGACGACUGCGGGUUCGAGUGCCGUACGGAACG", "yeast fitness": 0.569}, {"variant": "GUUCCGUUGGCGUAUUCGUAACGCGUUUCCCUCCUAAGGAGAAGACUGCGGGUUCGAGUGCCGUACGGAACG", "yeast fitness": "≤ 0.5"}, {"variant": "GUUCCGUUGGCGUAUUGGUAACGCGUCUCCCUCCUAACGAGAAGACUGCGGGUUCGAGUCCCGUACGGAACG", "yeast fitness": 0.699}, {"variant": "GUUCCGUUGGCGUAUUGGUAACGCGUCUCCCUCCUAAGGAGAAGACUGCGAGUUCGAGUCCCGUACGGAACG", "yeast fitness": 0.722}, {"variant": "GUUCCGUUGGCGUAUUGGUAACGCGUCUCCCUCCUAAGGAGAAGACUGCGCGUUCGAGUCCCGUACGGAACG", "yeast fitness": 0.555}, {"variant": "GUUCCGUUGGCGUAUUGGUAACGCGUCUCCCUGCUAAGGAGAAGACUGCUGGUUCGAGUCCCGUACGGAACG", "yeast fitness": 0.527}, {"variant": "GUUCCGUUGGCGUAUUGGUAACGCGUCUCCCUCCUAAGGAGAAGACUACGGGUUCGAGUCCCGUACGGAACG", "yeast fitness": 0.763}, {"variant": "GUUCCGUUGGCGUAUUGGUAACGCGUCUCCCUCCUAAGGAGAAGACUGCGGGUUCGAGUCCCGUACAGAACG", "yeast fitness": 0.654}, {"variant": "GUUCCGUUGGCGUAUUGGUAACGCGUCUCCCUCCUAAGGAGAAGACUGCGGGUUCGAGUCCCGUACCGAACG", "yeast fitness": 0.657}, {"variant": "GUUCCGUUGGCGUAUUGGUAACGCGUCUCCGUCCUAAGGAGAAGACUGCCGGUUCGACUCCCGUACGGAACG", "yeast fitness": 0.588}, {"variant": "GUUCCGUUGGCGUAUUGGUAACAGGUCUUCCUCCUAAGGAGAAGACUGCGGGUUCGAGUCACGUACGGGACG", "yeast fitness": "≤ 0.5"}, {"variant": "GUUCCGUUGGCGUAUUGGUAACGCGUCUCCCUCCUAAGAAGAAGACUGCGGGUUCGUGUCCGGUACGGAACG", "yeast fitness": 0.502}, {"variant": "GUUCCGUUGGCGUAUAGGUACCGCGUCUCCCUGCUAAGGAGAAGACUGCGGGUUCGAGUCCCGUACGGAACG", "yeast fitness": 0.558}, {"variant": "GUUCCGUUGGCGUAUUAGUAACGCGUCUCCCUCCUAAGGAGAAGACUGCGGGCUCGAGUCCCGUAUGGUACG", "yeast fitness": "≤ 0.5"}, {"variant": "GUUCCGUUGGCGUAUUGGUAACGCGUCUCCCUCCUAAGGACAAGACUGCGGGUUCCAGUCCCGUACGGAACG", "yeast fitness": "≤ 0.5"}, {"variant": "GUUCCGUUGGCGUAUUGGUAACGCGUCUCCCUCCUAAGGAGAAGACUGCGGGUUCAAGUCCCGUACGGAACG", "yeast fitness": 0.727}, {"variant": "GUUCCGUUGGCGUAUAGGUAACGCGUCUCCCUCCUAAGGAGAAGACUGCGGGUUCGAGUCCCGUACGGAACG", "yeast fitness": 0.705}, {"variant": "GUUCCGUUGGCGUAUUGGUAACGCGUCUCCCUCCUAAGGAGAAGACUGCGGGUUCGACUCCCGUACGGAUCG", "yeast fitness": 0.643}, {"variant": "GUUCCGUUGGCGUAUUGGUAACGCGUCUCCCUCCUAAGGAGAAGACUGCGGAUUCGAGUCGCGUACGGAACG", "yeast fitness": 0.596}, {"variant": "GUUCCGUUGGCGUAUUGGUAACGCGUCUCCCUCCUAACAAGACGACUGCGGGUUCGAGUGCCGUCCGGAACG", "yeast fitness": 0.559}, {"variant": "GUUCCGUUGGCGUAUUGGUAACGCGUCUCCCUCGUAAGGAGAAGACUGCGGGUUCGAGUCCCGUACGGUACG", "yeast fitness": "≤ 0.5"}, {"variant": "GUUCCGUUGGCGUAUUGGUAACGCGUCUCCCUCCUAAGGAGAAGAGUGCGGGUUCGAGUCACGUACGGAACG", "yeast fitness": 0.51}, {"variant": "GUUCCGUUGGCGUAUUGGUAACGCGUCUCCCUCCUAAGCAGCAGACUGCGGGUUCGAGUCCCGUCCGGAACG", "yeast fitness": "≤ 0.5"}, {"variant": "GUUCCGUUGGCGUAUUGGUAACGCGUCUCCCUCCUAAGGAGAAGAAUGCGGGUUCGAGCCCCGUACGGAACG", "yeast fitness": "≤ 0.5"}, {"variant": "GUUCCGUUGGCGUAUUGCUAACGCGUCUCCCUCCUAAGGAAAAGACUGCGGGUUCGAGUCCCGUACGGCGCG", "yeast fitness": "≤ 0.5"}, {"variant": "GUUCCGUUGGCGUAUUGGUAACGCGUCUCCCUCAUAAGGAGAAGACUGCGGGUUCGAGUCCCGUACGGAACG", "yeast fitness": 0.707}, {"variant": "GUUCCGUUGGCGUAUUGGUAACGCGUCUCCCUCGUAAGGAGAAGACUGCGGGUUCGAGUCCCGUACGGAACG", "yeast fitness": "≤ 0.5"}, {"variant": "GUUCCGUUGGCGUAUUCGUAACGCGUCUCCCUCCUAAGGAGAAGUCUGGGGGUUCGAGUCCCGUACGGAUCG", "yeast fitness": 0.528}, {"variant": "GUUCCGUUGGCGUAUUGCUAACGGGUCUCCCUCCUAAGGAGAAGAAUGCGGGUUCGAGUCCCGCACGGGACG", "yeast fitness": 0.513}, {"variant": "GUUCCGUUGGCGUAUUGGUAACCCGUCUCCCUACUAAGGAGAAGACUGCGGGUUCGAGUCCCGUACGGAACG", "yeast fitness": "≤ 0.5"}, {"variant": "GUUCCGUUGGCGUAUUGGUAACGCGUCUCCCUCCUAAGGAGAAGACUGCGGGUUUAAGUCCCGUAGGGAACG", "yeast fitness": 0.59}, {"variant": "GUUCCGUUGGCGUAUUGGUAACGCGUCUCCUUCCUGAGGAGAAGACUGCGGGUUCGAGUCCCGUACGGAACG", "yeast fitness": 0.568}, {"variant": "GUUCCGUUGGCGUAUAGGUAAGGCGUCUCCCUCCUAAGGAGAAGACUGCGGGUUCGAGUUCCGUACGGAACG", "yeast fitness": "≤ 0.5"}, {"variant": "GUUCCGUUGGCGUAUUGGUAACACGUCUCCCUCCUAAGGAGAAGGCUGCGGGUUCGAGUCCCGUACGGAACG", "yeast fitness": "≤ 0.5"}]}]}
